Assay results published in paper PMC8273888 (Journal of Medicinal Chemistry, 2021).
Read-outs that look alike come from different tables or passages of the source.

Assays:
IMP-1 [1] = biological target: T1, IMP-1 (Serratia marcescens, UniProt P52699); conditions: cited from earlier work
VIM-1 = conditions: cited from earlier work
NDM-1 [2] = biological target: T2, NDM-1 (Klebsiella pneumoniae, UniProt C7C422); conditions: read-out: IC50 NDM-1; cited from earlier work
E. cloacae (IMP-1) = test: Synergy assay: MIC of meropenem in combination with test compound; type: cell-based
E. coli (NDM-1) = test: as above; type: cell-based
IMP-1 [3] = biological target: T1, IMP-1; test: Enzyme inhibition assay with nitrocefin as chromogenic substrate; type: biochemical; conditions: for decrease of activity against IMP-1 relative to 8: from IC50 data of Table 2
IMP-28 = IMP-28 (Klebsiella oxytoca, UniProt G4WB26); test: as above; type: biochemical; conditions: for decrease of activity against IMP-28 relative to 8: from IC50 data of Table 2
Chain of IMP-28 (G4WB26 20-246): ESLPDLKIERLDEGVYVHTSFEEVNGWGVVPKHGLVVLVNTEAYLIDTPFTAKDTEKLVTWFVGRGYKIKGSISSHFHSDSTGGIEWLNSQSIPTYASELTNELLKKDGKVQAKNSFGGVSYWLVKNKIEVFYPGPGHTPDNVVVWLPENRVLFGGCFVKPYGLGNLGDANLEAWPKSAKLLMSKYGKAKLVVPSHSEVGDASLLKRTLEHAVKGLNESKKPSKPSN

K. pneumoniae (IMP-28) = test: Synergy assay: MIC of meropenem in combination with test compound; type: cell-based
E. coli (VIM-2) = test: as above; type: cell-based
NDM-1 [4] = biological target: T2, NDM-1; test: Enzyme inhibition assay with nitrocefin as chromogenic substrate; type: biochemical
Method in brief: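 Recombinant NDM-1 (6 nM) in 50 mM HEPES pH 7.2 with 1 μM ZnSO₄ and 0.01% Triton X-100 was preincubated with a range of test compound concentrations for 15–60 min at 25 °C. Nitrocefin (10 μM, ∼2 × K_M) was then added and A492 was read at once over 30 cycles. For time 0, enzyme was added last. IC50 came from initial velocities, in three independent replicates.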

VIM-2 = VIM-2 (Escherichia coli, UniProt Q5U7L7); conditions: cited from earlier work
IMP family = conditions: cited from earlier work
[5] = test compound 0 μg/mL (meropenem alone, baseline)
[6] = mean ± SD, nitrocefin substrate

T1 sequence (P52699 19-246, looked up, species assumed): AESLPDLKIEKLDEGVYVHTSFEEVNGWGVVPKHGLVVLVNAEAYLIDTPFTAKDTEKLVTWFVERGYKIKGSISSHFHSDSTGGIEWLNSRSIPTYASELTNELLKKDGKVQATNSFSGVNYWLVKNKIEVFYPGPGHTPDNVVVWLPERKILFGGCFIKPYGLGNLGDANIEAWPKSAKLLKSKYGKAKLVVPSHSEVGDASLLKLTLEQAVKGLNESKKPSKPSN
T2 sequence (C7C422 29-270, looked up, species assumed): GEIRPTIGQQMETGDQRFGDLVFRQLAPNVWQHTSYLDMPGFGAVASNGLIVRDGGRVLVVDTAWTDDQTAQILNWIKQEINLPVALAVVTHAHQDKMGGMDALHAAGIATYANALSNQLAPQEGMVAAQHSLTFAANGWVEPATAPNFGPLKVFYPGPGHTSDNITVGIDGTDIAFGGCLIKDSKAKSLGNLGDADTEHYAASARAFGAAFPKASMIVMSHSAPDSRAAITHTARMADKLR

O=C(O)c1ncsc1NS(=O)(=O)c1cccnc1 [ANT431]
inhibitory activity against IMP-1 (IMP-1 [1]): remain resistant | inhibitory activity against VIM-1 (VIM-1): remain resistant | IC50 (NDM-1 [2]): 2.67 µM

O=C(Cc1ccccc1)N[C@@H]1C(=O)N2C(C(=O)O)=C(CSCC(=O)c3ccccc3)CS[C@H]12 [Compound 6]
Fold reduction of MIC (meropenem) (E. cloacae (IMP-1); test compound 128 μg/mL): 4 (4) fold | meropenem MIC (E. cloacae (IMP-1); test compound 128 μg/mL): 4 (4) μg/mL | meropenem MIC (E. coli (NDM-1); [5]): 32 µg/mL

O=C(Cc1ccccc1)N[C@H](C(=O)O)[C@@H]1N=C(C(=O)O)C(CSC(C(=O)O)c2ccccc2)CS1 (stereo partly drawn) [Compound 8H]
IC50 IMP-1 (IMP-1 [3]; [6]): sub-micromolar | IC50 IMP-28 (IMP-28; [6]): sub-micromolar

O=C(Cc1ccccc1)N[C@@H]1C(=O)N2C(C(=O)O)=C(CSC(C(=O)O)c3ccccc3)CS[C@H]12 (stereo partly drawn) [Compound 8]
Fold reduction of MIC (meropenem) (K. pneumoniae (IMP-28); test compound 32 μg/mL): ≥ 64 fold | Fold reduction of MIC (meropenem) (K. pneumoniae (IMP-28); test compound 64 μg/mL): ≥ 64 fold | Fold reduction of MIC (meropenem) (K. pneumoniae (IMP-28); test compound 128 μg/mL): ≥ 64 fold

O=C(Cc1ccccc1)N[C@@H]1C(=O)N2C(C(=O)O)=C(CS[C@H](Cc3ccccc3)C(=O)O)CS[C@H]12 [Compound 9]
potency relative to diastereomer 10 against IMP-1 (IMP-1 [3]; more potent than 10): ca. 10 fold | Fold reduction of MIC (meropenem) (K. pneumoniae (IMP-28); test compound 32 μg/mL): ≥ 64 fold | Fold reduction of MIC (meropenem) (K. pneumoniae (IMP-28); test compound 64 μg/mL): ≥ 64 fold | Fold reduction of MIC (meropenem) (K. pneumoniae (IMP-28); test compound 128 μg/mL): ≥ 64 fold | potency relative to diastereomer 10 against IMP-28 (IMP-28; more potent than 10): ~30 fold

O=C(Cc1ccccc1)N[C@@H]1C(=O)N2C(C(=O)O)=C(CS[C@@H](Cc3ccccc3)C(=O)O)CS[C@H]12 [Compound 10]
Fold reduction of MIC (meropenem) (E. cloacae (IMP-1); test compound 128 μg/mL): 4 (4) fold | meropenem MIC (E. cloacae (IMP-1); test compound 128 μg/mL): 4 (4) μg/mL

O=C(Cc1ccccc1)N[C@@H]1C(=O)N2C(C(=O)O)=C(CSCc3ccccc3)CS[C@H]12 [Compound 11]
decrease of activity against IMP-1 relative to 8 (IMP-1 [3]): ca. 100 fold | meropenem MIC (E. cloacae (IMP-1); [5]): 32 µg/mL | meropenem MIC (E. coli (NDM-1); [5]): 32 µg/mL | Fold reduction of MIC (meropenem) (E. coli (VIM-2); test compound 32 μg/mL): 2 (2) fold | meropenem MIC (E. coli (VIM-2); test compound 32 μg/mL): 2 (2) μg/mL | Fold reduction of MIC (meropenem) (E. coli (VIM-2); test compound 64 μg/mL): 2 (2) fold | meropenem MIC (E. coli (VIM-2); test compound 64 μg/mL): 2 (2) μg/mL | IC50 (NDM-1 [4]): > 100 µM | decrease of activity against IMP-28 relative to 8 (IMP-28): ca. 100 fold

O=C(Cc1ccccc1)N[C@@H]1C(=O)N2C(C(=O)O)=C(CSCCc3ccccc3)CS[C@H]12 [Compound 12]
meropenem MIC (E. coli (NDM-1); [5]): 64 µg/mL | IC50 (NDM-1 [4]): > 100 µM

O=C(O)CSCC1=C(C(=O)O)N2C(=O)[C@@H](NC(=O)Cc3ccccc3)[C@H]2SC1 [Compound 13]
IC50 (IMP-1 [3]): > 100 µM | decrease of activity against IMP-1 relative to 8 (IMP-1 [3]): ca. 100 fold | Fold reduction of MIC (meropenem) (E. cloacae (IMP-1); test compound 128 μg/mL): 4 (4) fold | meropenem MIC (E. cloacae (IMP-1); test compound 128 μg/mL): 4 (4) μg/mL | meropenem MIC (E. coli (NDM-1); [5]): 32 µg/mL | Fold reduction of MIC (meropenem) (E. coli (VIM-2); test compound 32 μg/mL): 2 (2) fold | meropenem MIC (E. coli (VIM-2); test compound 32 μg/mL): 2 (2) μg/mL | Fold reduction of MIC (meropenem) (E. coli (VIM-2); test compound 64 μg/mL): 2 (2) fold | meropenem MIC (E. coli (VIM-2); test compound 64 μg/mL): 2 (2) μg/mL | decrease of activity against IMP-28 relative to 8 (IMP-28): ca. 100 fold

CC1=C(C(=O)O)N2C(=O)[C@@H](NC(=O)Cc3ccccc3)[C@H]2SC1 [Compound 15]
IC50 (IMP-1 [3]): > 100 µM | decrease of activity against IMP-1 relative to 8 (IMP-1 [3]): ca. 100 fold | meropenem MIC (E. coli (NDM-1); [5]): 32 µg/mL | Fold reduction of MIC (meropenem) (E. coli (VIM-2); test compound 32 μg/mL): 2 (2) fold | meropenem MIC (E. coli (VIM-2); test compound 32 μg/mL): 2 (2) μg/mL | Fold reduction of MIC (meropenem) (E. coli (VIM-2); test compound 64 μg/mL): 2 (2) fold | meropenem MIC (E. coli (VIM-2); test compound 64 μg/mL): 2 (2) μg/mL | IC50 (NDM-1 [4]): > 100 µM | decrease of activity against IMP-28 relative to 8 (IMP-28): ca. 100 fold

O=C(O)c1cccc(C(=O)O)n1 [DPA, Dipicolinic acid, reference compound]
meropenem MIC (E. coli (NDM-1); test compound 128 μg/mL): ≤ 0.5 µg/mL | meropenem MIC (E. coli (VIM-2); [5]): 4 µg/mL | meropenem MIC (E. coli (VIM-2); test compound 32 μg/mL): ≤ 0.063 µg/mL | meropenem MIC (E. coli (VIM-2); test compound 64 μg/mL): ≤ 0.063 µg/mL | meropenem MIC (E. coli (VIM-2); test compound 128 μg/mL): ≤ 0.063 µg/mL | meropenem MIC (K. pneumoniae (IMP-28); test compound 64 μg/mL): ≤ 0.031 µg/mL | meropenem MIC (K. pneumoniae (IMP-28); test compound 128 μg/mL): ≤ 0.031 µg/mL

NCCN[C@H]1CC[C@H](CC(=O)N[C@H]2Cc3cccc(C(=O)O)c3OB2O)CC1 [taniborbactam]
IC50 VIM-2 (VIM-2): sub-micromolar | inhibition of the IMP family (IMP family): weak inhibition
